The results in this text go back to ChEMBL document CHEMBL1250498, “Design, synthesis and pro-apoptotic antitumour properties of indole-based 3,5-disubstituted oxadiazoles” (Eur J Med Chem, 2010).

For one test, the system named is Jurkat. In words: Anticancer activity against human Jurkat cells after 72 hrs by WST-1 assay. The test is classed as functional, cell-based. The procedure, abridged: (§1)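 Cells grown in DMEM with 2 mM L-glutamine, 10% FBS, 2.5% horse serum, penicillin and streptomycin, 37 °C, 5% CO2. Seeded at 2 × 10³/well, exposed 72 h to 0.1–50 µM (DMSO ≤0.2% in medium). WST-1 formazan absorbance read at 450 nm. Inhibition taken as % absorbance reduction versus control; IC50 from non-linear least-squares fit. Triplicate, independent experiments averaged.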

Test [1] in a line: Anticancer activity against human COLO320 cells after 72 hrs by WST-1 assay. The settings on record: COLO 320, 72 h. It counts as functional, cell-based. In a few lines: as §1
The test system of test [2] is MIA PaCa-2. Kind of test: Anticancer activity against human MIAPaCa2 cells after 72 hrs by WST-1 assay. The note with it: MIA PaCa-2, 72 h. The test is classed as functional, cell-based. In a few lines:
as §1

For another test, the system named is MCF7. Kind of test: Anticancer activity against human MCF7 cells after 72 hrs by WST-1 assay. The test is classed as functional, cell-based. The settings on record: MCF7, 72 h. In a few lines:
as §1

Test [3] deals with MIA PaCa-2. In words: Induction of apoptosis in human MIAPaCa2 cells assessed as increase in caspase 3/7 activation at 100 uM after 24 hrs by spectrophotometry relative to control. The test is classed as functional. In a few lines: (§2)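 Seeded at 7 × 10³/well and dosed 100 µM for 24 h. Caspase-3/7 substrate then added; fluorescence read with excitation 485 nm and emission 530 nm. Result given as the ratio of treated-cell signal to untreated vehicle-only cells.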

Test [4] relates to COLO 320. Kind of test: Induction of apoptosis in human COLO320 cells assessed as increase in intraneucleosomal DNA fragmentation at 100 uM after 24 hrs by ELISA relative to control. The test is classed as functional. The procedure, abridged: (§3)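 Dosed at 100 µM for 24 h. Trypsin-harvested cells pooled with detached cells. Cytoplasmic histone-associated DNA fragments (released nucleosomes) measured by sandwich ELISA using a mouse monoclonal anti-DNA/histone antibody. Given as fold over untreated control; duplicate, mean ± SEM.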

Test [5] relates to COLO 320. Kind of test: Induction of apoptosis in human COLO320 cells assessed as increase in caspase 3/7 activation at 100 uM after 24 hrs by spectrophotometry relative to control. The test is classed as functional. In a few lines: as §2
Test [6] relates to MIA PaCa-2. In words: Induction of apoptosis in human MIAPaCa2 cells assessed as increase in intraneucleosomal DNA fragmentation at 100 uM after 24 hrs by ELISA relative to control. The test is classed as functional. In a few lines: as §3

With `Cc1noc(-c2cc3ccccc3[nH]2)n1`, the IC50 was over 50 µM in the test with Jurkat, 11.8 µM in test [1], 30.5 µM in the test with MIA PaCa-2 [2] and over 50 µM in the test with MCF7.

Take `COc1ccc2[nH]c(-c3nc(C)no3)cc2c1`: the IC50 in the test on Jurkat is 19.9 µM; in test [1], 10.4 µM; with MIA PaCa-2 [2] it was over 50 µM; with MCF7, 16.7 µM.

Regarding `Cc1noc(-c2cc3cc(F)ccc3[nH]2)n1`, the IC50 in the test on Jurkat was found to be 22.9 µM; in test [1] it was 18.1 µM; in the test with MIA PaCa-2 [2], 19.4 µM; in the test on MCF7, 12.4 µM. Also, the “fold change (FC)” value amounted to 1.3 in the test on MIA PaCa-2 [3], 1 with COLO 320 [4], 1.5 with COLO 320 [5] and 7.3 in the test with MIA PaCa-2 [6].

For the compound `Cc1noc(-c2cc3cc(Cl)ccc3[nH]2)n1`, the IC50 with Jurkat is 21.6 µM; in test [1], 19.5 µM; with MIA PaCa-2 [2] it was over 50 µM; in the test on MCF7, 34.4 µM.

For the compound `c1ccc(-c2noc(-c3cc4ccccc4[nH]3)n2)cc1`, the IC50 was over 50 µM in the test with Jurkat, 12 µM in test [1], 22 µM with MIA PaCa-2 [2] and 45.7 µM in the test with MCF7. The “fold change (FC)” value in the test on MIA PaCa-2 [3] is 1.2; in the test on COLO 320 [4], 2.5; in the test with COLO 320 [5] it was 3.1; with MIA PaCa-2 [6], 1.4.

On to `Nc1noc(-c2cc3ccccc3[nH]2)n1`, for which the IC50 is over 50 µM with Jurkat, 27.7 µM in test [1], 18.7 µM in the test with MIA PaCa-2 [2] and over 50 µM in the test on MCF7.

Consider `COc1ccc2[nH]c(-c3nc(-c4ccccc4)no3)cc2c1`, for which the IC50 was over 50 µM in the test on Jurkat, 18.7 µM in test [1], 32.6 µM in the test on MIA PaCa-2 [2] and over 50 µM in the test on MCF7.

Take `Oc1ccc2[nH]c(-c3nc(-c4ccccc4)no3)cc2c1`: the IC50 stood at 26.9 µM in the test on Jurkat, 15.7 µM in test [1], 13 µM in the test on MIA PaCa-2 [2] and 26 µM with MCF7. Besides, the “fold change (FC)” value in the test with MIA PaCa-2 [3] is 0.7; with COLO 320 [4] it was 4.3; with COLO 320 [5], 3.6; with MIA PaCa-2 [6] it was 7.3.

For `Fc1ccc2[nH]c(-c3nc(-c4ccccc4)no3)cc2c1`, the IC50 in the test on Jurkat turned out to be 33.8 µM; in test [1], 10.8 µM; in the test with MIA PaCa-2 [2], 33.6 µM; with MCF7, 35 µM. For the same compound, the “fold change (FC)” value in the test with MIA PaCa-2 [3] was 1.2; with COLO 320 [4], 5.3; in the test with COLO 320 [5] it was 4.4; in the test with MIA PaCa-2 [6], 6.9.

On to `O=[N+]([O-])c1ccc2[nH]c(-c3nc(-c4ccccc4)no3)cc2c1`, for which the IC50 in the test with Jurkat is over 50 µM; in test [1], 12.5 µM; with MIA PaCa-2 [2], over 50 µM; with MCF7 it was over 50 µM.

As to `Clc1ccc2[nH]c(-c3nc(-c4ccccc4)no3)cc2c1`, the IC50 in the test with Jurkat was over 50 µM; in test [1], 16.5 µM; in the test on MIA PaCa-2 [2], 23.1 µM; in the test on MCF7, 29.1 µM. Further, the “fold change (FC)” value with MIA PaCa-2 [3] is reported as 1.9; in the test on COLO 320 [4], 2.1; in the test on COLO 320 [5] it was 1.3; in the test with MIA PaCa-2 [6], 1.9.

`Clc1ccc(-c2noc(-c3cc4ccccc4[nH]3)n2)cc1`: the IC50 is over 50 µM in the test with Jurkat, 13.9 µM in test [1], 19.2 µM in the test with MIA PaCa-2 [2] and over 50 µM in the test on MCF7. Also, the “fold change (FC)” value in the test on MIA PaCa-2 [3] was 1.2; in the test with COLO 320 [4] it was 3; in the test on COLO 320 [5], 0.3; in the test with MIA PaCa-2 [6], 1.

On to `COc1ccc2[nH]c(-c3nc(-c4ccc(Cl)cc4)no3)cc2c1`, for which the IC50 with Jurkat was over 50 µM; in test [1], 12.8 µM; in the test on MIA PaCa-2 [2] it was 22.7 µM; in the test on MCF7 it was over 50 µM. The “fold change (FC)” value in the test on MIA PaCa-2 [3] is 10.1; in the test on COLO 320 [4] it was 1.8; with COLO 320 [5] it was 4.5; in the test on MIA PaCa-2 [6], 1.2.

Consider `Fc1ccc2[nH]c(-c3nc(-c4ccc(Cl)cc4)no3)cc2c1`, for which the IC50 (in the test on Jurkat; in test [1]; with MIA PaCa-2 [2]; in the test on MCF7) was over 50 µM in each case.

On to `O=[N+]([O-])c1ccc2[nH]c(-c3nc(-c4ccc(Cl)cc4)no3)cc2c1`, for which the IC50 with Jurkat was over 50 µM; in test [1] it was 7.7 µM; in the test with MIA PaCa-2 [2], 17.6 µM; in the test with MCF7 it was over 50 µM. The “fold change (FC)” value in the test on MIA PaCa-2 [3] is listed as 23.9; with COLO 320 [4] it was 1.8; with COLO 320 [5], 6.4; in the test with MIA PaCa-2 [6], 2.7.

With `Clc1ccc(-c2noc(-c3cc4cc(Cl)ccc4[nH]3)n2)cc1`, the IC50 in the test with Jurkat was over 50 µM; in test [1] it was 25 µM; in the test with MIA PaCa-2 [2] it was over 50 µM; in the test with MCF7, over 50 µM.

For the compound `Cn1c(-c2nc(-c3ccc(Cl)cc3)no2)cc2cc(Cl)ccc21`, the IC50 in the test with Jurkat is over 50 µM; in test [1], 16.9 µM; in the test on MIA PaCa-2 [2], over 50 µM; in the test on MCF7, over 50 µM.

`COc1ccc(-c2noc(-c3cc4ccccc4[nH]3)n2)cc1`: the IC50 in the test on Jurkat is over 50 µM; in test [1], 27.7 µM; with MIA PaCa-2 [2] it was over 50 µM; in the test with MCF7, over 50 µM.

For the compound `COc1ccc(-c2noc(-c3cc4ccccc4n3C)n2)cc1`, the IC50 is over 50 µM in the test with Jurkat, over 50 µM in test [1], 23.1 µM in the test with MIA PaCa-2 [2] and over 50 µM in the test with MCF7.

With `COc1ccc(-c2noc(-c3cc4cc(OC)ccc4[nH]3)n2)cc1`, the IC50 in the test on Jurkat was over 50 µM; in test [1], 28.3 µM; with MIA PaCa-2 [2] it was 5.6 µM; in the test with MCF7 it was over 50 µM. In addition, the “fold change (FC)” value with MIA PaCa-2 [3] turned out to be 2; in the test on COLO 320 [4], 1.2; in the test with COLO 320 [5] it was 1.1; with MIA PaCa-2 [6], 1.9.

Turning to `COc1ccc(-c2noc(-c3cc4cc(F)ccc4[nH]3)n2)cc1`, the IC50 was over 50 µM in the test with Jurkat, 14.8 µM in test [1], 10.3 µM in the test on MIA PaCa-2 [2] and over 50 µM with MCF7. Further, the “fold change (FC)” value worked out at 5 in the test with MIA PaCa-2 [3], 1.4 in the test on COLO 320 [4], 2.1 with COLO 320 [5] and 2.2 in the test on MIA PaCa-2 [6].

`COc1ccc(-c2noc(-c3cc4cc(Cl)ccc4[nH]3)n2)cc1`: the IC50 in the test on Jurkat is over 50 µM; in test [1], 9.6 µM; with MIA PaCa-2 [2] it was 7.8 µM; in the test with MCF7, over 50 µM. Besides, the “fold change (FC)” value in the test on MIA PaCa-2 [3] is given as 1.4; in the test with COLO 320 [4] it was 1.2; in the test on COLO 320 [5], 4.2; in the test on MIA PaCa-2 [6], 1.4.

As for `FC(F)(F)c1ccc(-c2noc(-c3sccc3Cl)n2)cc1`, the IC50 in the test on Jurkat was over 50 µM; in test [1], 1.2 µM; in the test on MIA PaCa-2 [2], over 50 µM; with MCF7, over 50 µM.
